A selection: hits, their analogues and other compounds. The true share with any hit is near 3.4%.
AF4-AF9 inh: inhibitors of AF4 peptide binding to AF9, primary screen, biochemical, AlphaScreen, biotin-AF4 peptide, FLAG-AF9, single point; inhibition, % at 10 µM; actives 0.47% (n = 350,000); AID 651704, 2012;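 active = every replicate reaching a set inhibition limit, whatever the replicate mean, cut at about 25% in these data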
ERAP1 inh: human ERAP1 aminopeptidase inhibitors, primary screen, biochemical, single point, plate reader | recombinant ERAP1, Leu-AMC fluorescence, 60 min | inhibition, % at 10.7 µM | actives 0.15% (n = 340,000) | Endoplasmic reticulum aminopeptidase 1 (Homo sapiens), Q9NZ08;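 active = mean replicate inhibition of at least 30%, or all replicates individually reaching that 30% level; inactive = mean below 30% and not every replicate reaching it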
SIRT5 inh: SIRT5 desuccinylase inhibitors, primary screen, biochemical, fluorescence imaging, single point, set 5; NAD-dependent protein deacylase sirtuin-5, mitochondrial (Homo sapiens), Q9NXA8; Purified SirT5, succinyl-peptide AMC, trypsin-coupled fluorescence; inhibition, % at 15 µM; actives 1.1% (n = 330,000); AID 652115, 2013; in the data active = inhibition above about 15%
S100A4 MyoIIA: inhibitors of S100A4-myosin IIA peptide binding, primary screen, biochemical, fluorescence polarization, TAMRA-MyoIIA peptide | actives 0.14% (n = 360,000) | inhibition, % at 10.7 µM;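 active = mean inhibition of at least 70% across replicates, with every replicate also reaching that level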
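System – human S100A4 monomer protein, biochemical binding assay · Buffer or medium – Calcium-containing HEPES buffer, pH 7.2 · Timing – 5 min between mix addition and reading · Also added – TAMRA-labelled myosin IIA heavy-chain peptide probe, 5 nM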
Ecoli rRNA inh: reduced GFP signal of wild-type E. coli, primary screen, bacterial rRNA inhibitor project, GFP/RFP fluorescence, OD600, single point; GFP signal change (wild-type ribosome), % (concentration not given with the values); E. coli WT GFP vs humanized-ribosome RFP mutants, 24 h; hits give low values; DMSO median 0, no signal -100; actives 1.6% (n = 350,000);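 active = significant combined selectivity score with lowered wild-type GFP, culture density cut under 30%, mutant RFP and density less affected; inactive = any of these conditions unmet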
E-sel inducer: E-selectin induction in HUVECs, primary screen, imaging, HUVEC, immunofluorescence imaging, single point | P16581 | normalized: neutral wells 0, TNF-alpha wells 100 | activation, % at 7.58 µM | actives 0.37% (n = 260,000) | AID 686992, 2013;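 active = mean E-selectin-positive cell signal at least 10% of the positive control, reached in at least 60% of replicates, without over 20% cell loss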
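Read-out: % PE-positive cells | Test system: HUVEC | Doses: One compound dose added by pin transfer | Buffer or medium: EGM-2 over gelatin coat | Signal: Immunofluorescence imaging | Benchmarks: TNF-alpha, DMSO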
A number is an active result; i = inactive; nt = not tested or not shown.

SMILES | AF4-AF9 inh | ERAP1 inh | SIRT5 inh | S100A4 MyoIIA | Ecoli rRNA inh | E-sel inducer
Cc1ccc(-n2cc(CN3CCN(c4ccccn4)CC3)c(-c3ccc(F)cc3)n2)cc1 | i | i | i | i | i | i
CNC[C@@H]1Oc2ccc(N(C)C)cc2C(=O)N(C)C[C@@H]1C | nt | nt | nt | nt | i | nt
CCC(=O)N1CC(=O)N2[C@H](C1)[C@@H](c1ccc(-c3ccccc3F)cc1)[C@@H]2CO | i | nt | i | i | i | i
COc1ccc2c3c([nH]c2c1)[C@H](CO)N(C(=O)Nc1cccc(F)c1)CC31CN(CC2CC2)C1 | 29 | i | i | i | i | i
CC(=O)c1ccc(N2CCc3ccccc3C2)c([N+](=O)[O-])c1 | i | nt | nt | i | i | 70
COc1ccc(-c2cn(CC[C@@H]3CC[C@@H](NC(=O)CCN4CCCCC4)[C@H](CO)O3)nn2)cc1 | i | i | i | i | i | i
COCC(C)n1c(C)cc(C(=O)CSc2nnnn2-c2ccc(O)cc2)c1C (centres undefined) | i | i | nt | i | -28 | nt
C[C@@H]1CN([C@H](C)CO)C(=O)c2cccc(NC(=O)C3CCCCC3)c2O[C@H]1CN(C)Cc1ccccc1 | i | i | i | i | i | i
CCCCCCCCCCOC(=O)Cn1c(COc2cccc(C)c2)[n+](C)c2ccccc21 | i | 30 | i | i | i | i
O=C(c1cccnc1)N1CC(=O)N2[C@H](CO)[C@@H](c3ccc(-c4ccc(F)cc4)cc3)[C@H]2C1 | i | i | i | i | i | i
C[C@H](CO)N1C[C@H](C)[C@@H](CN(C)Cc2ccc(Oc3ccccc3)cc2)Oc2ccc(NC(=O)Nc3ccc(C(F)(F)F)cc3)cc2C1=O | i | i | i | i | i | 273
CC(C)(O)C#Cc1ccc([C@@H]2[C@H]3CN(C(=O)c4ccncc4)CCCCN3[C@H]2CO)cc1 | i | i | i | i | i | i
COCC(=O)N1C[C@@H](C)[C@@H](OC)CN(C)C(=O)c2cc(NC(=O)c3cc(C)on3)ccc2OC[C@H]1C | i | i | 19 | i | i | i
CC1=Nc2cc(C(=O)NCCCN3CCN(C)CC3)ccc2Sc2ccc(C)cc21 | 27 | i | i | i | i | nt
C[C@H]1CN([C@@H](C)CO)C(=O)c2cc(NS(=O)(=O)c3ccc(F)cc3)ccc2O[C@@H]1CN(C)S(=O)(=O)c1ccc(F)cc1 | i | i | i | i | i | i
CC1(C(=O)NS(=O)(=O)c2ccccc2Cl)CCN1C(=O)Cc1cccc2ccccc12 (centres undefined) | i | i | 30.0 | i | i | i
Cc1ccc(S(=O)(=O)N(C)C[C@H]2OCc3ccccc3-c3c(n(C)c4ccccc34)C(=O)N([C@H](C)CO)C[C@@H]2C)cc1 | i | i | i | i | i | i
O=C(O)c1ccc(C2NCC(c3ccccc3Cl)c3c2[nH]c2ccccc32)cc1 (centres undefined) | i | i | i | i | -36.9 | i
O=C(N[C@H](C(=O)N1CCC[C@H]1C(=O)NC1CCCC1)C1CCCCC1)c1ccc(Cl)cc1Cl | nt | i | i | i | -28.0 | i
CN(C)CCn1c(NCc2ccc3c(c2)OCO3)nc2ccccc21 | i | i | 30.5 | i | i | i
O=C(NCc1ccccc1)[C@@H]1[C@@H](CO)[C@@H]2Cn3c(cccc3=O)[C@H]1N2Cc1cccnc1 | i | i | i | i | i | i
COc1ccc(OC)c(Nc2c3ccccc3nc3ccccc23)c1 | 40.4 | i | i | i | i | i
COc1cc2c(cc1OC)C[N+](C)(C)CC2 | i | 65 | nt | i | nt | nt
CCCOc1ccc(N/C=C/C(=O)c2ccc(OC)c(OC)c2)cc1 | i | i | 16.7 | i | i | nt
O=C(C1CC1)N1CCCCN2[C@H](CO)[C@@H](c3ccc(C#CC4(O)CCCC4)cc3)[C@@H]2C1 | i | i | i | i | nt | nt
C[C@H]1CN([C@@H](C)CO)C(=O)c2ccccc2-c2ccccc2CO[C@@H]1CN(C)Cc1ccc(Cl)c(Cl)c1 | i | i | 19 | i | i | i
